In experiment [1] the target is Induced myeloid leukemia cell differentiation protein Mcl-1 (Homo sapiens, UniProt Q07820). The experiment can be described thus: Displacement of FAM-Bid peptide from recombinant N-terminal His6x-tagged human Mcl-1 expressed in Escherichia coli BL21 (DE3) incubated for 30 mins by fluorescence polarization assay.
For experiment [2], the system named is A549. The experiment can be described thus: Potentiation of taxol-induced cytotoxicity against human A549 cells assessed as fold reduction in taxol IC50 for inhibition of cell viability measured after 48 hrs by SRB assay. It is filed as functional. The procedure, abridged:
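A549 cells in RPMI1640 with 10% FBS at 37°C, 5% CO2. Seeded at 6.5 × 10^3 cells/well and allowed to adhere 24 h. Then exposed 48 h to taxol alone or combined with the Mcl-1 inhibitor (0.0001–100 μM). TCA fixation at 4°C, SRB staining, and Tris-solubilized dye read at 570 nm. Growth inhibition taken relative to control. IC50 reported as mean of triplicates.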

The term IC50 denotes the concentration that gives 50% inhibition. By Ki is commonly meant a measure of affinity in units of concentration, obtained from inhibition or displacement.

Sequence of Induced myeloid leukemia cell differentiation protein Mcl-1 (Q07820 whole entry): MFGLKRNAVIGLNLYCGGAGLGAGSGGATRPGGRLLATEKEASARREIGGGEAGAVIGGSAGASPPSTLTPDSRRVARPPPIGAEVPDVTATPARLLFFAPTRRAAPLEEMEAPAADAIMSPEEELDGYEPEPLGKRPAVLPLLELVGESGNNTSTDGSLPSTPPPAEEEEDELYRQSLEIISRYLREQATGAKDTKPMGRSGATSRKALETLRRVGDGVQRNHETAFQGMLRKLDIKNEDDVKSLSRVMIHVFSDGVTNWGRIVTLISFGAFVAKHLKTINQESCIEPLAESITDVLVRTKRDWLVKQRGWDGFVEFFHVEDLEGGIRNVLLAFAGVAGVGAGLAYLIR

As for `O=C(O)Cc1cc(=O)oc2cc(O)c(O)cc12`, in experiment [1], the IC50 was 33.7 µM and the Ki is 9.36 µM.
For `O=c1cc(-c2ccccc2)c2cc(O)c(O)cc2o1`, in that order: 3.27 µM and 0.65 µM.
For `Cc1cc(=O)oc2cc(O)c(Cl)cc12`, in that order: 28.6 µM and 5.26 µM.
In the same order, the values of `O=c1cc(CCl)c2ccc(O)c(O)c2o1` are 18.6 µM and 3.19 µM.
In the case of `Cc1cc(=O)oc2c([N+](=O)[O-])c(O)ccc12`, in experiment [1], the IC50 is 26.3 µM and the Ki turned out to be 10.8 µM.
In the case of `O=c1cc(CO)c2ccc(O)c(O)c2o1`, in experiment [1], the IC50 is 32.2 µM and the Ki is 5.67 µM.
In the same order, the values of `Cc1cc(=O)oc2c(CN(C)C)c(O)c(O)cc12` are 7.39 µM and 1.46 µM.
In the same order, the values of `COc1ccc2c(CCl)cc(=O)oc2c1O` are 30.6 µM and 6.59 µM.
For `O=c1ccc2cc(O)c(O)c(CN3CCC(O)CC3)c2o1`, in that order: 21.8 µM and 4.81 µM.
Consider `COc1ccc2c(CO)cc(=O)oc2c1O`, for which, in experiment [1], the IC50 came to 32.9 µM and the inhibitory constant (Ki) was 7.15 µM.
For `COc1cc2cc([N+](=O)[O-])c(=O)oc2c([N+](=O)[O-])c1OC`, in that order: 12.2 µM and 2.19 µM.
In the same order, the values of `O=c1cc(CO)c2cc(O)c(O)cc2o1` are 4.01 µM and 0.76 µM.
Regarding `CN(C)Cc1c(O)c(O)cc2ccc(=O)oc12`, in experiment [1], the IC50 was found to be 53.6 µM and the Ki turned out to be 11.5 µM.
In the same order, the values of `COc1ccc2ccc(=O)oc2c1O` are 16.9 µM and 7.02 µM.
For `[N-]=[N+]=NCc1cc(=O)oc2cc(O)c(O)cc12`, in that order: 34.6 µM and 9.17 µM.
For `COc1ccc2c(C)cc(=O)oc2c1O`, in that order: 16.9 µM and 2.39 µM.
Consider `Cc1cc(=O)oc2c(CN3CCCC3)c(O)c(O)cc12`, for which, in experiment [1], the IC50 turned out to be 11.3 µM and the Ki was determined as 2.54 µM.
For `Cc1cc(=O)oc2c(CN3CCC(O)CC3)c(O)c(O)cc12`, in that order: 59.2 µM and 21.3 µM.
For the compound `CN(C)Cc1c(O)c(O)cc2oc(=O)ccc12`, in experiment [1], the 50% inhibitory concentration (IC50) stood at 19.9 µM and the Ki was 4.79 µM.
Take `O=c1ccc2c(CN3CCC(O)CC3)c(O)c(O)cc2o1`: in experiment [1], the IC50 is 14.7 µM and the Ki is 2.77 µM.
As for `O=c1cc(C(F)(F)F)c2cc(O)c(O)cc2o1`, the “fold change (FC)” value in experiment [2] is more than 10. Besides, in experiment [1], the concentration for half-maximal inhibition (IC50) was 1.21 µM and the Ki is 0.21 µM.
On to `O=c1cc(CCl)c2cc(O)c(O)cc2o1`, for which, in experiment [1], the IC50 worked out at 5.82 µM and the Ki worked out at 1.04 µM.
In the same order, the values of `CCc1cc2c(C)cc(=O)oc2cc1O` are 30.9 µM and 5.47 µM.
With `Cc1cc(=O)oc2c(O)c(O)ccc12` [4-METHYLDAPHNETIN], in experiment [1], the IC50 was found to be 11.2 µM and the Ki came to 2.11 µM.
For `Cc1cc(=O)oc2cc(O)c(O)cc12` [4-METHYLESCULETIN], in that order: 6.28 µM and 1.19 µM.
In the same order, the values of `O=c1ccc2cc(O)ccc2o1` [6-HYDROXYCOUMARIN] are 83.7 µM and 23.9 µM.
`O=c1ccc2ccccc2o1` [COUMARIN]: in experiment [1], the IC50 was 24.4 µM and the Ki was 4.06 µM.
Regarding `O=c1ccc2ccc(O)c(O)c2o1` [DAPHNETIN], in experiment [1], the IC50 was determined as 11.8 µM and the Ki was found to be 1.75 µM.
For the compound `O=c1ccc2cc(O)c(O)cc2o1` [ESCULETIN], in experiment [1], the IC50 is 8.77 µM and the Ki turned out to be 1.49 µM.
For `COc1cc2ccc(=O)oc2c(O)c1O` [FRAXETIN], in that order: 32.1 µM and 5.51 µM.
In the same order, the values of `Cc1cc(=O)oc2cc(O)ccc12` [HYMECROMONE] are 104 µM and 22.1 µM.
For `COc1cc2oc(=O)ccc2cc1O` [ISOSCOPOLETIN], in that order: 51.5 µM and 15.9 µM.
For `COc1cc2ccc(=O)oc2cc1OC` [SCOPARONE], in experiment [1], the IC50 came to 25.1 µM and the Ki is 9.54 µM.
With `COc1cc2ccc(=O)oc2cc1O` [SCOPOLETIN], in experiment [1], the IC50 amounted to 22.6 µM and the Ki was 13.4 µM.
In the same order, the values of `O=c1ccc2ccc(O)cc2o1` [UMBELLIFERONE] are 21 µM and 3.81 µM.

The values above are taken from ChEMBL document CHEMBL4699656, “Synthesis and structure-activity relationship of coumarins as potent Mcl-1 inhibitors for cancer treatment” (Bioorg Med Chem, 2021).
